These results are taken from ChEMBL document CHEMBL1629690, “Development of hexadecyloxypropyl tenofovir (CMX157) for treatment of infection caused by wild-type and nucleoside/nucleotide-resistant HIV” (Antimicrob Agents Chemother, 2010).

The test system of series [1] is PBMC. The series can be described thus: Cellular uptake in PHA/IL-2-stimulated human PBMC at 1 uM after 24 hrs by MS/MS analysis. The class given is ADME, cell-based. The note with it: BLD = below limit of detection. The procedure, abridged:
(§1)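 PHA-stimulated (4 μg/ml PHA, 48 to 72 h; 20 U/ml rhIL-2) human PBMCs at 2 × 10^6 cells/ml in RPMI 1640 with 15% FBS, given tenofovir or prodrug (final 0.01 to 10 μM) for 24 h at 37°C. Cells washed three times in cold 0.9% NaCl, counted, and 1 × 10^7 cell aliquots pelleted. TFV, TFV-MP and TFV-PP were separated by ion-pairing reverse-phase LC and detected by positive-ion electrospray MS. Output is pmol per 10^6 cells.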

The subject of series [2] is PBMC. The series can be described thus: Cellular uptake in human PBMC at 1 uM after 24 hrs by MS/MS analysis. The class given is ADME, cell-based. In short, it runs like this:
(§2)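 Human PBMCs, unstimulated or PHA/IL-2-stimulated, at 2 × 10^6 cells/ml in RPMI 1640 with 15% FBS, exposed 24 h at 37°C to final 0.01, 0.1, 1.0 or 10 μM of the prodrug, or 1.0 or 10 μM tenofovir. After cold saline washes the cells were counted and 1 × 10^7-cell pellets made. TFV, TFV-MP and TFV-PP were measured by ion-pairing LC with positive-ion electrospray MS as pmol/10^6 cells.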

Series [3] deals with PBMC. The series can be described thus: Cellular uptake in human PBMC at 10 uM after 24 hrs by MS/MS analysis. The class given is ADME, cell-based. The procedure, abridged: as §2
The subject of series [4] is Human immunodeficiency virus 1. Briefly: Antiviral activity against HIV1 subtype B isolate ADA infected in human PBMC after 48 to 72 hrs by MTS assay. Particulars: Human immunodeficiency virus 1, isolate ADA; call rule not given here. Type of series: functional, organism-based. In short, it runs like this: (§3)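 Fresh donor PBMCs, HIV- and HBV-seronegative, were stimulated with 4 μg/ml PHA for 48 to 72 h and kept on 20 U/ml rhIL-2. Cells pooled from at least two donors were seeded at 5 × 10^4 per well and infected at MOI ~0.1. Nine compound concentrations were run in triplicate wells for 7 days.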

The test system of series [5] is Human immunodeficiency virus 1. The series can be described thus: Antiviral activity against HIV1 subtype B isolate 96USHIPS7 infected in human PBMC after 48 to 72 hrs by MTS assay. The class given is functional, organism-based. Particulars: Human immunodeficiency virus 1, isolate 96USHIPS7. The procedure, abridged:
as §3
Background: Tetrazolium assays rely on reduction of a dye to a coloured formazan, in cell work by metabolically active cells.

For series [6], the system named is Human immunodeficiency virus 1. The series can be described thus: Antiviral activity against HIV1 isolate JR-CSF infected in human PBMC after 48 to 72 hrs by MTS assay. The class given is functional. The note with it: Human immunodeficiency virus 1, JRCSF ISOLATE. The procedure, abridged:
(§4)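 This is the PHA/IL-2 PBMC assay run with JR-CSF preincubated with 8 × 10^6 pooled cells for 1 h at 37°C. Cells were then spinoculated at 200 × g for 1 h and held 2 h more. Infected cells (2.5 × 10^4) were added, without virus washout, to wells holding uninfected PBMCs and compound. Medium had 15% FBS, plus 0, 10, 15, 20 or 30% human serum.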

In series [7] the test system is Human immunodeficiency virus 1. The series can be described thus: Antiviral activity against HIV1 subtype C isolate 91IN101 infected in human PBMC after 48 to 72 hrs by MTS assay. The note with it: Human immunodeficiency virus 1, isolate 93IN101; in the assay text read “93IN101” for “91IN101”. Type of series: functional, organism-based. In short, it runs like this:
as §3

The subject of series [8] is Human immunodeficiency virus 1. The series can be described thus: Antiviral activity against HIV1 subtype C isolate 93MW959 infected in human PBMC after 48 to 72 hrs by MTS assay. Particulars: Human immunodeficiency virus 1, isolate 93MW959. Type of series: functional, organism-based. In short, it runs like this: as §3
Series [9] concerns PBMC. The series can be described thus: Cellular uptake in PHA/IL-2-stimulated human PBMC at 0.01 uM assessed as TFV-monophosphate after 24 hrs by MS/MS analysis. Type of series: ADME, cell-based. The note with it: BLD = below limit of detection. In short, it runs like this: (§5)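 PHA/IL-2-stimulated PBMCs at 2 × 10^6 cells/ml (5 × 10^7 per flask) were exposed for 24 h at 37°C. Cells were washed three times in cold 0.9% NaCl and counted by trypan blue. Aliquots of 1 × 10^7 cells were pelleted. TFV, TFV-MP and TFV-PP were separated by ion-pairing reverse-phase gradient LC and detected by positive electrospray. Results are given as pmol/10^6 cells.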

Series [10] has as its system PBMC. The series can be described thus: Cellular uptake in PHA/IL-2-stimulated human PBMC at 0.1 uM assessed as TFV-monophosphate after 24 hrs by MS/MS analysis. Type of series: ADME, cell-based. The note with it: BLD = below limit of detection. In short, it runs like this:
as §5

In series [11] the test system is PBMC. Briefly: Cellular uptake in PHA/IL-2-stimulated human PBMC at 10 uM assessed as TFV level after 24 hrs by MS/MS analysis. Type of series: ADME, cell-based. In short, it runs like this:
as §1

For series [12], the system named is Human immunodeficiency virus 1. Briefly: Antiviral activity against HIV1 group O isolate BCF01 infected in human PBMC after 48 to 72 hrs by MTS assay. The class given is functional, organism-based. Particulars: Human immunodeficiency virus 1, isolate BCF01. In short, it runs like this:
as §3

In series [13] the test system is Human immunodeficiency virus 1. The series can be described thus: Antiviral activity against HIV1 group O isolate BCF03 infected in human PBMC after 48 to 72 hrs by MTS assay. Type of series: functional, organism-based. The note with it: Human immunodeficiency virus 1, isolate BCF03. In short, it runs like this:
as §3

Series [14] deals with Human immunodeficiency virus 1. The series can be described thus: Antiviral activity against HIV1 subtype B isolate Ba-L infected in human MDM […] by MTS assay. Type of series: functional, organism-based. The note with it: Human immunodeficiency virus 1, isolate Ba-L.
The subject of series [15] is Human immunodeficiency virus 1. Briefly: Antiviral activity against HIV1 subtype B isolate 92TH014 infected in human MDM […] by MTS assay. Type of series: functional, organism-based. Particulars: Human immunodeficiency virus 1, isolate 92TH014.
The subject of series [16] is Human immunodeficiency virus 1. The series can be described thus: Antiviral activity against HIV1 isolate JR-CSF infected in human PBMC after 48 to 72 hrs by MTS assay in presence of 10% human serum. The note with it: Human immunodeficiency virus 1, JRCSF ISOLATE. Type of series: functional. The procedure, abridged: as §4
In series [17] the test system is Human immunodeficiency virus 1. Briefly: Antiviral activity against HIV1 isolate JR-CSF infected in human PBMC after 48 to 72 hrs by MTS assay in presence of 15% human serum. Type of series: functional. Particulars: Human immunodeficiency virus 1, JRCSF ISOLATE. In short, it runs like this:
as §4

Series [18] concerns Human immunodeficiency virus 1. Briefly: Antiviral activity against HIV1 isolate JR-CSF infected in human PBMC after 48 to 72 hrs by MTS assay in presence of 20% human serum. Type of series: functional. The note with it: Human immunodeficiency virus 1, JRCSF ISOLATE. The procedure, abridged: as §4
Series [19] deals with Human immunodeficiency virus 1. The series can be described thus: Antiviral activity against HIV1 isolate JR-CSF infected in human PBMC after 48 to 72 hrs by MTS assay in presence of 30% human serum. The class given is functional. Particulars: Human immunodeficiency virus 1, JRCSF ISOLATE. The procedure, abridged: as §4
The subject of series [20] is Human immunodeficiency virus 1. Briefly: Antiviral activity against HIV1 isolate JR-CSF infected in human PBMC after 48 to 72 hrs by MTS assay in presence of 100% human serum. Particulars: Human immunodeficiency virus 1, JRCSF ISOLATE. Type of series: functional. The procedure, abridged:
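The value is an estimate for 100% human serum, extrapolated from JR-CSF EC50s measured in PHA/IL-2 PBMCs. Those assays used a virus preincubation/spinoculation step and contained 0 to 30% human serum on top of 15% FBS.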

Series [21] deals with PBMC. Briefly: Cellular uptake in human PBMC at 0.01 uM assessed as TFV-monophosphate after 24 hrs by MS/MS analysis. Type of series: ADME, cell-based. Particulars: BLD = below limit of detection. In short, it runs like this: as §2
The test system of series [22] is PBMC. Briefly: Cellular uptake in human PBMC at 0.01 uM assessed as TFV-diphosphate after 24 hrs by MS/MS analysis. The class given is ADME, cell-based. The procedure, abridged: as §2
Series [23] relates to PBMC. The series can be described thus: Cellular uptake in human PBMC at 0.1 uM assessed as TFV level after 24 hrs by MS/MS analysis. The class given is ADME, cell-based. In short, it runs like this:
as §2

Series [24] relates to PBMC. The series can be described thus: Cellular uptake in human PBMC at 0.1 uM assessed as TFV-diphosphate after 24 hrs by MS/MS analysis. Type of series: ADME, cell-based. In short, it runs like this:
as §2

The subject of series [25] is PBMC. Briefly: Cellular uptake in human PBMC at 1 uM assessed as TFV level after 24 hrs by MS/MS analysis. The class given is ADME, cell-based. The procedure, abridged: as §2

On to `C[C@H](Cn1cnc2c(N)ncnc21)OCP(=O)(O)O` [TENOFOVIR ANHYDROUS], for which the Drug uptake entry with PBMC [1] is “BLD”; in the series on PBMC [2], “Not Active”; in the series with PBMC [3] it was 0.11 pmol/10^6 cells.
`CCCCCCCCCCCCCCCCOCCCOP(=O)(O)CO[C@H](C)Cn1cnc2c(N)ncnc21` [TENOFOVIR EXALIDEX]: the EC50 in series [4] came to 1.5 nM; in [5], 1.5 nM; in [6], 1.5 nM; in [7] it was 2.8 nM; in series [8] it was 2.8 nM; in series [12], 5 nM. Further, the EC50 was determined as 5 nM in series [13]; 3.1 nM in series [14]; 3.1 nM in [15]; 4.6 nM in [16]; 6.4 nM in series [17]; 11 nM in [18]. Also, the concentration giving a half-maximal response (EC50) worked out at 16 nM in series [19] and 53 nM in series [20]. Besides, the Drug uptake entry in the series on PBMC [9] is “BLD”; with PBMC [10] it was “BLD”; in the series on PBMC [11] it was 1.9 pmol/10^6 cells; in the series on PBMC [21], “BLD”; in the series on PBMC [22], 0.07 pmol/10^6 cells; in the series on PBMC [23] it was 0.05 pmol/10^6 cells. Besides, the Drug uptake in the series on PBMC [24] and in the series on PBMC [25] was 0.07 pmol/10^6 cells throughout.

As usually defined, the EC50 is the concentration that produces a half-maximal response.
